This is a sample that favours compounds with a hit; in the whole collection about 9.3% have one here.
PostGolgi yeast: growth inhibition of a yeast mutant, post-Golgi transport screen | post-Golgi transport phenotypic cell assay | inhibition, % at 10 µM | AID 739 | actives 0.9% (n = 98,000);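 also: yeast cells grown in 1536-well plates; yeast grown about 18 h at 30C before absorbance read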
Ecoli tolC: E. coli tolC mutant growth inhibition. actives 2.2% (n = 65,000). growth inhibition, % at 10 µM (by protocol). E. coli BW25113 tolC mutant growth, OD615;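 active = growth inhibition at or above a cutoff equal to the mean over every tested compound plus 3 SD, cut at about 60% in these data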;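 also: growth measured after 20 h incubation at 37 °C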
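Assay system: tolC-deleted E. coli BW25113. Medium: kanamycin-containing LB broth (50 µg/mL). Dosing: 10 µM final, single dose. Timing: bacterial growth with compound for 20 h at 37 °C. Detection: A615 absorbance measurement. Read-out basis: growth inhibition in percent.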
E coli WT exp: blocks growth of wild type E. coli BW25113; OD600 absorbance; growth inhibition, % at 100 µM; actives 0.15% (n = 98,000); AID 710;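 active = growth inhibition above about 50% at one test dose, limit read from the data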;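 also: growth measured after 20 h incubation at 37 °C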
DAT uptake mod: modulates human dopamine transporter uptake under cocaine. LLC-PK1 hDAT cells, [14C]-dopamine uptake with cocaine IC80; actives deviate in either direction. B-score at 10 µM. actives 1.3% (n = 110,000). AID 449768;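 active = Z score or B-score, a plate-position-corrected score, falls beyond the plate's 99.7% confidence bounds, in either direction; inactive = both scores lie inside the 99.7% bounds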;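 also: scored against the spread of the other compound wells on the same plate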
Target sequence (Q01959 whole entry, looked up): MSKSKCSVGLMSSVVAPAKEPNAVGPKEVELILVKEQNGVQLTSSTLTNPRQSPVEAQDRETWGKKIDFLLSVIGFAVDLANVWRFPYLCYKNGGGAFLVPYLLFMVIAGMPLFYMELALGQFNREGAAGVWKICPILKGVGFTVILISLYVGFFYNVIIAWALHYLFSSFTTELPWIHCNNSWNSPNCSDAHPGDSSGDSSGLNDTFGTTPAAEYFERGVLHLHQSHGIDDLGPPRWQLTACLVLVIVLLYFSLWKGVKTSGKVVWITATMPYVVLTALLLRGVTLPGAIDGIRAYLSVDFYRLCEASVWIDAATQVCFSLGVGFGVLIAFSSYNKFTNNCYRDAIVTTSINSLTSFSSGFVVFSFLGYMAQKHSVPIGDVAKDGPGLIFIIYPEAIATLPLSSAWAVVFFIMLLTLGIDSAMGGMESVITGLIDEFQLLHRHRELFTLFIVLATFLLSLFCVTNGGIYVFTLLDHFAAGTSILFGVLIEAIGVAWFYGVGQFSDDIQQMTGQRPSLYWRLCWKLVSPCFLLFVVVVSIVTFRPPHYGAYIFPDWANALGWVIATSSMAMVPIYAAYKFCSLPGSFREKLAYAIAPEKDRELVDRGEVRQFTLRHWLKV
PostGolgi ctrl: inhibits growth of the yeast control strain; efflux-deficient yeast background strain, growth absorbance A615, 16 h; inhibition, % at 10 µM; actives 5% (n = 98,000)
D1 mod: allosteric modulators of human D1 dopamine receptor; actives 5.9% (n = 58,000); AID 641; HEK293 D1, CRE-luciferase, dopamine EC30 potentiation; actives deviate in either direction; B-score at 10 µM; P21728;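 active = luminescence count or its row- and column-corrected plate score outside the 99.7% band of the plate's sample wells, on either side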
Active calls of the source: *; . = no result shown. Rule as the data show it, unless noted: active = inhibition above about 30%; inactive = the rest.

SMILES	PostGolgi yeast	Ecoli tolC	E coli WT exp	DAT uptake mod	PostGolgi ctrl	D1 mod
Cc1ccc(-c2nc(CSCC(=O)N3CCCC3)c(C)o2)cc1	-8	13	-4	0.59	6	-0.078
COc1ccc(-c2csc(NC(C)c3nc4cc(Cl)c(Cl)cc4n3CCCO)n2)cc1 (stereo not drawn)	.	.	.	0.38	.	.
CCN(CC)c1nc(N)nc(N(c2ccccc2)c2ccccc2)n1	-8	.	-2	-0.76	53*	.
CC(c1nnc(SCC(=O)N2CC(=O)Nc3ccccc32)n1Cc1ccccc1)N(C)C (stereo not drawn)	-2	.	7	-0.45	13	.
O=S(=O)(c1cccc(C(F)(F)F)c1)N1CCN(c2ccccc2)CC1	2	.	6	-0.041	0	.
CNC(=O)CN(C)S(=O)(=O)c1ccc(F)cc1	-6	.	10	1.1	-7	.
O=C(c1ccc(Cl)c(S(=O)(=O)N2CCCCCC2)c1)N1CCN(c2ccccn2)CC1	4	.	-8	2.7*	17	.
Cc1cc(=O)n(CC(C)O)c(O)c1C#N (stereo not drawn)	.	-15	.	-0.012	.	-0.014
Cc1nonc1OC(C)CNc1ccc([N+](=O)[O-])cc1 (stereo not drawn)	-1	.	7	-0.2	35*	.
O=S(=O)(Nc1ccc2c(c1)OCCO2)c1cnc[nH]1	-4	-28	3	-0.25	10	0.27
O=C(Nc1ccccc1Cl)c1cccc(COc2cc(Cl)ccc2Cl)c1	-2	.	-4	.	8	.
COc1ccc(Cn2nnnc2C(CC(C)C)N2CCN(c3ccccc3)CC2)cc1 (stereo not drawn)	14	25	-15	-0.055	63*	.
c1ccc(NCc2nc(-c3ccccc3)no2)cc1	-13	16	11	-2.4	32*	0.018
CN(C)c1ccc(/C=N/c2cc(-c3ccccc3)nn2-c2ccccc2)cc1	27	.	-9	-0.47	-4	.
CC(C)CCNC(=O)COc1ccc2c(c1)C(=O)CC(C)(C)O2	0	.	9	0.015	5	.
Cn1cccc1C(C(=O)NC1CCCCC1)N(C(=O)Cc1cccs1)c1ccc2c(c1)OCCO2 (stereo not drawn)	.	-29	.	.	.	.
CC(C)C[C@H](NC(=O)c1nc[nH]c1C(=O)N1CCN(C(=O)OC(C)(C)C)CC1)C(=O)OC(C)(C)C	.	.	.	0.029	.	.
CCCCOc1ccc(S(=O)(=O)n2c(C)nc3ccccc32)cc1	2	94*	5	-0.49	-10	-0.62
CCCN(CCC)S(=O)(=O)c1ccc(C(=O)Nc2nnc(-c3cc(OC)cc(OC)c3)o2)cc1	-4	98*	-6	.	1	.
CCOC(=O)N1CCN(C(=O)CSc2nc3c(cnn3-c3ccc(Cl)cc3)c(=O)[nH]2)CC1	-6	20	-1	0.35	5	0.66
O=c1c2c3c(sc2ncn1/N=C/c1ccc([N+](=O)[O-])o1)CCCC3	105*	.	4	-0.2	60*	.
CCN(CC)C(=O)COc1ccc(-c2nnc(N3CCCCC3)c3ccccc23)cc1	-9	23	1	2.2	12	-0.59
CCOC(=O)C1CCN(Cc2cnc(Oc3ccc(Cl)cc3C)s2)CC1	49*	.	2	1.2	17	.
CCNc1nc(NC(C)C)nc(OCCNS(=O)(=O)c2cc(C)ccc2C)n1	-3	25	6	0.98	3	2.5
Cc1nn(C)c(C)c1S(=O)(=O)N1CCC(C(=O)NC2CCCCCC2)CC1	-3	-6	-7	-2.6*	2	0.19
SMILES	PostGolgi yeast	Ecoli tolC	E coli WT exp	DAT uptake mod	PostGolgi ctrl	D1 mod
O=S(=O)(c1ccccc1)c1nc(-c2cccs2)oc1NCC1CCCO1 (stereo not drawn)	-4	25	5	0.18	8	0.65
COc1ccc(Nc2nc(N3CCCCC3)c3ccccc3n2)cc1	59*	.	1	-1.1	86*	.
N/C(Cc1ccc(Cl)cc1Cl)=N\OC(=O)c1cccs1	20	.	14	-0.63	58*	.
Cc1c(C(c2ccc([N+](=O)[O-])cc2)c2c(C)n(C)n(-c3ccccc3)c2=O)c(=O)n(-c2ccccc2)n1C	-2	.	-2	-0.83	7	.
COC(=O)C1=C(C)N=c2s/c(=C/c3ccoc3)c(=O)n2C1c1ccccc1 (stereo not drawn)	6	11	-12	-0.48	59*	-3.6*
Cc1ccc(N(CC(O)CON=C2c3ccccc3-c3ccccc32)S(C)(=O)=O)cc1 (stereo not drawn)	-3	.	-7	0.6	67*	.
O=C(O)C[C@H]1c2cc(C(F)(F)F)ccc2S(=O)(=O)N1Cc1ccccc1	.	.	.	0.34	.	.
CCOC(=O)C1=C(C)OC(N)=C(C#N)C1c1c(C)nn(-c2ccccc2)c1Cl (stereo not drawn)	-4	21	5	-7.4*	28	1.1
CC(C)CC(c1nnnn1CCc1ccccc1)N1CCN(C(=O)c2ccco2)CC1 (stereo not drawn)	2	1	-2	0.98	30*	0.041
Cc1ccccc1C(=O)N1CCN(c2ccc(NC(=O)CSc3ccc(Cl)cc3)cc2)CC1	79*	.	-19	0.73	53*	.
